Assays:
HaCaT [1] = test: Antihyperproliferative activity against human HaCaT cells assessed as inhibition of cell growth after 48 hrs by phase contrast microscopy; format: functional, cell-based
Method in brief: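 Immortalized human HaCaT keratinocytes incubated with compound for 48 h; growth determined by counting dispersed cells under phase contrast microscopy. Inhibition = (1 − test/control) × 100, test N = 3 vs control N = 6−8, Student's t test; IC50 by nonlinear regression.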

HaCaT [2] = test: Antihyperproliferative activity against human HaCaT cells assessed as LDH release at 2 umol/L after 4 hrs; format: functional
Method in brief: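 HaCaT keratinocytes exposed to test compound (2 μM) for 4 h at 37 °C; extracellular LDH in supernatant measured by UV method with pyruvate and NADH, reported as mU/mL. Vehicle control 0.2% DMSO in medium; Brij 35 with ultrasound as positive control; N = 3.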

[3] = Induction of superoxide generation measured per 2 mU of enzyme in presence of cytochrome P450 oxidoreductase; format: physicochemical
Method in brief: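 Human recombinant NADPH–cytochrome P450 oxidoreductase with compound ([…]); spectrophotometric SOD-inhibitable reduction of succinoylated cytochrome c, with catalase and DTPA present. Rate given as μmol/L/min per 2 mU enzyme; mean ± SD, N ≥ 3.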

[4] = Induction of superoxide generation measured per U of enzyme in presence of NQO-1; format: physicochemical
Method in brief: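 Human recombinant NQO-1 with NADPH and compound ([…]); superoxide followed spectrophotometrically as SOD-inhibitable cytochrome c reduction, with catalase and DTPA added. Rate as μmol/L/min per U enzyme; mean ± SD, N ≥ 3.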

HaCaT [5] = test: Induction of superoxide generation in human HaCaT cells assessed as mean fluorescence intensity at 50 umol/L for 30 mins acute treatment (reference value: 7.1 +/- 5.2 no unit); format: functional
HaCaT [6] = test: Induction of superoxide generation in human HaCaT cells assessed as mean fluorescence intensity at 5 umol/L for 18 hrs chronic treatment (reference value: 367.5 +/- 80.1 no unit); format: functional
HaCaT [7] = test: Induction of superoxide generation in human HaCaT cells assessed as mean fluorescence intensity at 5 umol/L for 18 hrs chronic treatment in presence of dicoumarol NQO-1 inhibitor (reference value: 407.6 +/- 68.7 no unit); format: functional
HaCaT [8] = test: Induction of superoxide generation in human HaCaT cells assessed as apoptotic cells at 5 umol/L for 18 hrs chronic treatment (reference value: 3 +/- 1%); format: functional
HaCaT [9] = test: Induction of superoxide generation in human HaCaT cells assessed as apoptotic cells at 5 umol/L for 18 hrs chronic treatment in presence of dicoumarol NQO-1 inhibitor (reference value: 4.3 +/- 2.6%); format: functional

| Compound | IC50 (HaCaT [1]) | further results |
| --- | --- | --- |
| COc1ccc(Cc2ccc3c(c2O)C(=O)c2sccc2C3=O)cc1OC | > 30 µM |  |
| CCC(=O)c1cc2c(s1)C(=O)c1c(O)cccc1C2=O | 0.38 µM | Activity (HaCaT [2]): 244 mU/ml |
| CCc1ccc2c(c1O)C(=O)c1sccc1C2=O | 11.4 µM |  |
| O=C(OCCc1ccccc1)c1cc2c(s1)C(=O)c1c(O)cccc1C2=O | > 30 µM |  |
| O=C(O)c1ccccc1Cc1ccc2c(c1O)C(=O)c1sccc1C2=O | 25.7 µM |  |
| O=C1c2cc(-c3nc(CCc4ccccc4)no3)sc2C(=O)c2c(O)cccc21 | 0.48 µM |  |
| O=C1c2sccc2Cc2cccc(O)c21 | 2.5 µM |  |
| COc1c2ccsc2c(OC)c2c(OC)cccc12 | > 30 µM |  |
| COC(=O)Cc1ccc2c(c1O)C(=O)c1sccc1C2=O | 2.8 µM |  |
| O=C(c1cccs1)c1cc2c(s1)C(=O)c1c(O)cccc1C2=O | 0.29 µM | Activity (HaCaT [2]): 158 mU/ml |
| COc1ccc(COC(=O)c2cc3c(s2)C(=O)c2c(O)cccc2C3=O)cc1 | 11.9 µM |  |
| CC1(C)CCC2=C(O1)c1ccccc1C(=O)C2=O [LAPACHONE] |  | Activity (HaCaT [2]): 268 mU/ml |
| O=C1c2ccsc2C(=O)c2c1ccc(CO)c2O | 1.2 µM | Activity (HaCaT [2]): 214 mU/ml |
| Cc1ccc(Cc2ccc3c(c2O)C(=O)c2sccc2C3=O)cc1 | 13.8 µM |  |
| O=Cc1cc2c(s1)C(=O)c1c(O)cccc1C2=O | 1 µM |  |
| Cc1ccc2c(c1O)C(=O)c1sccc1C2=O | 5.3 µM |  |
| CCCOC(=O)Cc1ccc2c(c1O)C(=O)c1sccc1C2=O | 4.5 µM |  |
| O=C1c2ccsc2C(=O)c2c1ccc(Cc1ccco1)c2O | 8.5 µM | Activity (HaCaT [2]): 127 mU/ml |
| CCc1noc(-c2cc3c(s2)C(=O)c2c(O)cccc2C3=O)n1 | 0.19 µM | Activity (HaCaT [2]): 150 mU/ml; Activity [3]: 1 µmol/L/min; Activity [4]: 0.7 µmol/L/min; Flu intensity (HaCaT [5]): 20.9; Flu intensity (HaCaT [6]): 802.2; Flu intensity (HaCaT [7]): 747; Activity (HaCaT [8]): 77.6%; Activity (HaCaT [9]): 20.3% |
| O=C1c2ccccc2C(=O)c2ocnc21 | 0.9 µM |  |
| O=C(CCc1ccccc1)c1cc2c(s1)C(=O)c1c(O)cccc1C2=O | > 30 µM |  |
| O=C(Cc1ccc2c(c1O)C(=O)c1sccc1C2=O)OCc1ccccc1 | > 30 µM |  |
| CCOC(=O)Cc1ccc2c(c1O)C(=O)c1sccc1C2=O | 2.1 µM |  |
| CC(=O)c1cc2c(s1)C(=O)c1c(O)ccc(O)c1C2=O | 0.5 µM |  |
| CCc1noc(-c2cc3c(s2)C(=O)c2c(OC)cccc2C3=O)n1 | 3.52 µM |  |

| Compound | IC50 (HaCaT [1]) | further results |
| --- | --- | --- |
| O=C1c2ccsc2C(=O)c2c(O)cccc21 | 2.75 µM | Activity [3]: 1.8 µmol/L/min; Activity [4]: 0.3 µmol/L/min; Flu intensity (HaCaT [5]): 23.8; Flu intensity (HaCaT [6]): 610.6; Flu intensity (HaCaT [7]): 717.7; Activity (HaCaT [8]): 4.9%; Activity (HaCaT [9]): 6.1% |
| COc1ccc(C(=O)c2cc3c(s2)C(=O)c2c(O)cccc2C3=O)c(O)c1 | 7.07 µM |  |
| O=C1c2ccccc2C(=O)c2[nH]cnc21 | > 30 µM |  |
| O=C(O)c1ccc(Cc2ccc3c(c2O)C(=O)c2sccc2C3=O)cc1 | > 30 µM |  |
| CC(=O)c1cc2c(s1)C(=O)c1c(Cl)cccc1C2=O | 1.28 µM |  |
| CCC(=O)c1cc2c(s1)C(=O)c1c(OC)cccc1C2=O | 3.5 µM |  |
| CC(C)OC(=O)c1cc2c(s1)C(=O)c1c(O)cccc1C2=O | 0.92 µM |  |
| O=C(Cc1ccccc1)c1cc2c(s1)C(=O)c1c(O)cccc1C2=O | 4.42 µM |  |
| CC(=O)c1nc2c([nH]1)C(=O)c1ccccc1C2=O | > 30 µM |  |
| O=C1c2ccsc2C(=O)c2c1ccc(Cc1ccc(C(F)(F)F)cc1)c2O | 16.7 µM |  |
| CC1=CC(=O)c2ccccc2C1=O [MENADIONE] |  | Activity [3]: 2.1 µmol/L/min; Activity [4]: 1 µmol/L/min; Flu intensity (HaCaT [5]): 44; Flu intensity (HaCaT [6]): 431.9; Flu intensity (HaCaT [7]): 457.2; Activity (HaCaT [8]): 4.8%; Activity (HaCaT [9]): 3.1% |
| O=C1c2ccccc2C(=O)c2scnc21 | 1.2 µM |  |
| O=C1c2c(O)cccc2Cc2cccc(O)c21 [ANTHRALIN] |  | Activity (HaCaT [2]): 239 mU/ml |
| COC(=O)c1ccc(Cc2ccc3c(c2O)C(=O)c2sccc2C3=O)cc1 | > 30 µM |  |
| CCN(CC)C(=O)c1cc2c(s1)C(=O)c1c(O)cccc1C2=O | 0.36 µM | Activity (HaCaT [2]): 330 mU/ml |
| CCOC(=O)c1cc2c(s1)C(=O)c1c(OC)cccc1C2=O | 2.87 µM |  |
| COc1c2cc(C(=O)c3cccnc3)sc2c(OC)c2c(OC)cccc12 | > 30 µM |  |
| CC(=O)c1cc2c(s1)C(=O)c1ccccc1C2=O | 0.44 µM |  |
| CC(=O)Nc1cccc2c1C(=O)c1sccc1C2=O | 2.76 µM |  |
| COc1ccc(Cc2ccc3c(c2O)C(=O)c2sccc2C3=O)cc1 | 23.2 µM |  |
| N#Cc1ccc(Cc2ccc3c(c2O)C(=O)c2sccc2C3=O)cc1 | 14.2 µM |  |
| O=C(O)c1cc2c(s1)C(=O)c1c(O)cccc1C2=O | > 30 µM |  |
| COc1cccc2c1C(=O)c1sc(C(C)=O)cc1C2=O | 3.5 µM |  |
| COc1cccc2c1C(=O)c1sccc1C2=O | 13.5 µM |  |
| COC(=O)c1ccccc1Cc1ccc2c(c1O)C(=O)c1sccc1C2=O | 19.1 µM |  |

| Compound | IC50 (HaCaT [1]) | further results |
| --- | --- | --- |
| CCC(=O)c1cc2c(OC)c3cccc(OC)c3c(OC)c2s1 | > 30 µM |  |
| O=C1c2ccccc2C(=O)c2[se]ccc21 | 6.12 µM |  |
| CC(=O)c1cc2c(s1)C(=O)c1c(O)cccc1C2=O | 0.4 µM | Activity [3]: 1.1 µmol/L/min; Activity [4]: 0.6 µmol/L/min; Flu intensity (HaCaT [5]): 23.7; Flu intensity (HaCaT [6]): 921.4; Flu intensity (HaCaT [7]): 813; Activity (HaCaT [8]): 23%; Activity (HaCaT [9]): 7.3% |
| O=C(c1ccccc1)c1cc2c(s1)C(=O)c1c(O)cccc1C2=O | 0.8 µM | Activity (HaCaT [2]): 419 mU/ml |
| CCc1noc(-c2cc3c(OC)c4cccc(OC)c4c(OC)c3s2)n1 | > 30 µM |  |
| O=C1c2ccsc2C(=O)c2c(Cl)cccc21 | 3.77 µM |  |
| CCOC(=O)c1cc2c(s1)C(=O)c1c(O)cccc1C2=O | 0.76 µM | Activity (HaCaT [2]): 233 mU/ml |
| CCOC(=O)c1cc2c(OC)c3cccc(OC)c3c(OC)c2s1 | > 30 µM |  |
| Cn1cnc2c1C(=O)c1ccccc1C2=O | > 30 µM |  |
| COc1ccc(C(=O)c2cc3c(s2)C(=O)c2c(O)cccc2C3=O)cc1 | 4.72 µM |  |
| O=C(O)Cc1ccc2c(c1O)C(=O)c1sccc1C2=O | 21.5 µM |  |
| CC(=O)c1nc2c(n1C)C(=O)c1ccccc1C2=O | > 30 µM |  |
| O=C(c1ccc(Cl)cc1)c1cc2c(s1)C(=O)c1c(O)cccc1C2=O | 5.64 µM |  |
| O=C1c2ccccc2C(=O)c2sccc21 [THIOPHENONAPHTHOQUINONE] | 4.8 µM |  |
| O=C1c2ccccc2C(=O)c2[nH]ccc21 | > 30 µM |  |
| O=C(COc1ccccc1)c1cc2c(s1)C(=O)c1c(O)cccc1C2=O | 11.2 µM |  |
| O=C1c2ccsc2C(=O)c2c1ccc(Cc1ccccc1)c2O | 10.1 µM | Activity (HaCaT [2]): 107 mU/ml |
| CC(C)C(=O)c1cc2c(s1)C(=O)c1c(O)cccc1C2=O | 0.45 µM |  |
| COc1cccc2c1C(=O)c1sc(C(=O)c3cccnc3)cc1C2=O | 5.7 µM |  |
| O=C(c1cccnc1)c1cc2c(s1)C(=O)c1c(O)cccc1C2=O | 0.3 µM | Activity (HaCaT [2]): 154 mU/ml |
| CCCCc1ccc2c(c1O)C(=O)c1sccc1C2=O | > 30 µM |  |
| CC(=O)c1cc2c(s1)C(=O)c1c(ccc(CO)c1O)C2=O | 0.7 µM | Activity (HaCaT [2]): 284 mU/ml |
| O=C1c2ccsc2C(=O)c2c(O)ccc(O)c21 | 2.7 µM |  |
| Nc1cccc2c1C(=O)c1sccc1C2=O | > 30 µM |  |

Reference: ChEMBL document CHEMBL3351891, “Synthesis and structure-activity relationships of lapacho analogues. 2. Modification of the basic naphtho[2,3-b]furan-4,9-dione, redox activation, and suppression of human keratinocyte hyperproliferation by 8-hydroxynaphtho[2,3-b]thiophene-4,9-diones” (J Med Chem, 2014)
